Results reported in ChEMBL document CHEMBL3351848, “Novel insights into structure and function of factor XIIIa-inhibitor tridegin” (J Med Chem, 2014).
Active and inactive are the calls of the source. No cut-off for these calls is given here. Residues, ends and D or L forms follow the SMILES beside them. *: point of attachment. X1 = O=C(c1ccccc1-c1c2ccc(=O)cc-2oc2cc(O)ccc12)*

Assays:
[1] = biological target: T1, Coagulation factor XIII A chain (Homo sapiens, UniProt P00488); experiment: Inhibition of recombinant F13a (unknown origin) using H-Tyr-Glu(pNA)-Val-Lys-Val-Ile-Gly-NH2 as substrate by chromogenic assay
T1 sequence (P00488 whole entry): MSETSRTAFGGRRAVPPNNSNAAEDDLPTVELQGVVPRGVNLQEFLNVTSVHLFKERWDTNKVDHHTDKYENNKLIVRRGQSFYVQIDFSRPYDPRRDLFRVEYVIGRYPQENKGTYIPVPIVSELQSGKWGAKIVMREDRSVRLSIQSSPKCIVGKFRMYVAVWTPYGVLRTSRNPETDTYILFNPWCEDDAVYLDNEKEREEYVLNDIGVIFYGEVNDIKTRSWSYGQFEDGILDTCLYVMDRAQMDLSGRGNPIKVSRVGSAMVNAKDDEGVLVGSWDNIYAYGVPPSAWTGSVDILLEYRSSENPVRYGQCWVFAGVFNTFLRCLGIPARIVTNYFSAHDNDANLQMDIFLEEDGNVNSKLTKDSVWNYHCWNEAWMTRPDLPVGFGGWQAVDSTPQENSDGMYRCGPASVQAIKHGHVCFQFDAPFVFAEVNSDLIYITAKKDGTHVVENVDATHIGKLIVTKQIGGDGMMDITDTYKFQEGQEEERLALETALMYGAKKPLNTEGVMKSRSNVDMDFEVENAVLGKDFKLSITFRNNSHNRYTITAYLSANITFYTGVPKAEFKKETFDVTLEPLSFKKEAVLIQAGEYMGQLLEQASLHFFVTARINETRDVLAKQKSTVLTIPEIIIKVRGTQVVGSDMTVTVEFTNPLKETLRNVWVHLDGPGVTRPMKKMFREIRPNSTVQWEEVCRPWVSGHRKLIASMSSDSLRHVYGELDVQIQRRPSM

[2] = biological target: T2, Coagulation factor XIII A chain (Homo sapiens) (UniProt P00488); experiment: Binding affinity to nonactivated recombinant F13A subunit (unknown origin) by microscale thermophoresis method
T2 sequence (whole entry): T1 sequence (P00488 whole entry)
Summary of the method: (§1)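 Carboxyfluorescein-labeled peptide (2 μM solution, before mixing) in 50 mM Tris-HCl pH 7.5, 0.9% w/v NaCl, with Tween-20 to 0.1% final. Mixed with an equal volume of protein (FXIIIa, FXIII-A or FXIII-B) in the same buffer, 15 concentrations spanning 3.1 μM to 0.1 nM. After 20 min incubation, the mixture was loaded into glass capillaries and thermophoresis read three times per capillary.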

[3] = biological target: T3, Coagulation factor XIII B chain (Homo sapiens) (UniProt P05160); experiment: Binding affinity to nonactivated recombinant F13B subunit (unknown origin) by microscale thermophoresis method; summary of the method: as §1
T3 sequence (whole entry): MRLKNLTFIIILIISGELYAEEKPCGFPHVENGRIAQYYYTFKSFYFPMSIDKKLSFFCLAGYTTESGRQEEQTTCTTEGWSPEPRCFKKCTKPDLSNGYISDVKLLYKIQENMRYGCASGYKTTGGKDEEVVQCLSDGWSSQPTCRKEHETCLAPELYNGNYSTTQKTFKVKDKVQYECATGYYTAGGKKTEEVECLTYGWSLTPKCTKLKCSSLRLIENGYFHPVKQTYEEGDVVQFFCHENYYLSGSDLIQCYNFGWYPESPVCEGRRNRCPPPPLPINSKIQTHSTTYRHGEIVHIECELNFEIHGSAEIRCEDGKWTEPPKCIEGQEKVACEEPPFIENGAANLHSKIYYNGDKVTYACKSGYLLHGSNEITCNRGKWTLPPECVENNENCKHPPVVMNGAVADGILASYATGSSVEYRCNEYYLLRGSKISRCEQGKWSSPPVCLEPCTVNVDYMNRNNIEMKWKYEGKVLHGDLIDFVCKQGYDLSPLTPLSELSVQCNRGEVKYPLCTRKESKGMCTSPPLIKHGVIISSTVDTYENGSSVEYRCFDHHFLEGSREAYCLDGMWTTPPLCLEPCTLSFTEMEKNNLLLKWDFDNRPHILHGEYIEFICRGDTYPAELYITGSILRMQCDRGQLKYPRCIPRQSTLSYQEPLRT

[4] = biological target: T4, Protein-glutamine gamma-glutamyltransferase (Homo sapiens) (UniProt P21980); experiment: Inhibition of human TGase-2 using fluorogenic FRET substrate at 10 uM
T4 sequence (whole entry): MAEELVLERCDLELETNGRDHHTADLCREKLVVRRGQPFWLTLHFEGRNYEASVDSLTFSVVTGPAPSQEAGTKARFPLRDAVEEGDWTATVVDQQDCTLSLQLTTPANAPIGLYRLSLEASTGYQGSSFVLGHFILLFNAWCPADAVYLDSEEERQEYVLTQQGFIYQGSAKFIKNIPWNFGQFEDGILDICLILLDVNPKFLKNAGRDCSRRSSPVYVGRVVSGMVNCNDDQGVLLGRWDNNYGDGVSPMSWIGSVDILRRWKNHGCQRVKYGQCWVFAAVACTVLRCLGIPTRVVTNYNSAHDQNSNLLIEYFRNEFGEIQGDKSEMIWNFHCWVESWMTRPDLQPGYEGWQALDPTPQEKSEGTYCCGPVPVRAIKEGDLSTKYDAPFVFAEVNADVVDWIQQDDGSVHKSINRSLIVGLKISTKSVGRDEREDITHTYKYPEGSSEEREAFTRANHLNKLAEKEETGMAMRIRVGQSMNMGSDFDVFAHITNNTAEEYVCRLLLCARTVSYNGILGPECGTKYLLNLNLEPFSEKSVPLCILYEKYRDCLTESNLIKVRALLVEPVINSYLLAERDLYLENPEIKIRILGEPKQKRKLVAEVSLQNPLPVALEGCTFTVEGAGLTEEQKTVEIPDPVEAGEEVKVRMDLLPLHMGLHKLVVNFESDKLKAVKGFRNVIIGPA

[5] = biological target: T1, Coagulation factor XIII A chain; experiment: Binding affinity to recombinant F13A (unknown origin) by microscale thermophoresis method; summary of the method: as §1

SMILES	IC50 [1] [nM]	Activity [2]	Activity [3]	inhibition [4] [%]	Kd [5] [nM]
CC[C@H](C)[C@H](NC(=O)[C@H](CC(=O)O)NC(=O)[C@H](CC(=O)O)NC(=O)[C@H](CCSC)NC(=O)[C@@H]1CCCN1C(=O)[C@H](CCCCN)NC(=O)[C@@H](NC(=O)[C@H](CC(C)C)NC(=O)[C@H](CCC(=O)O)NC(=O)[C@@H](N)CO)[C@@H](C)CC)C(=O)N[C@@H](Cc1ccc(O)cc1)C(=O)N[C@@H](CCC(N)=O)C(=O)N[C@@H](CCCNC(=N)N)C(=O)N1CCC[C@H]1C(=O)N[C@H](C(=O)N[C@@H](CCC(=O)O)C(=O)N[C@@H](Cc1ccccc1)C(=O)N1CCC[C@H]1C(=O)N[C@@H](CC(N)=O)C(=O)N[C@@H](CC(C)C)C(=O)N1CCC[C@H]1C(=O)N[C@@H](CC(C)C)C(=O)O)C(C)C (H-SELIKPMDDIYQRPVEFPNLPL-OH)	1900				
CC[C@H](C)[C@H](NC(=O)[C@H](CC(=O)O)NC(=O)[C@H](CC(=O)O)NC(=O)[C@H](CCSC)NC(=O)[C@@H]1CCCN1C(=O)[C@H](CCCCN)NC(=O)[C@@H](NC(=O)[C@H](CC(C)C)NC(=O)[C@H](CCC(=O)O)NC(=O)[C@H](CO)NC(=O)[C@H](CCCNC(=N)N)NC(=O)[C@@H]1CCCN1C(=O)[C@H](CCCNC(=N)N)NC(=O)[C@H](CS)NC(=O)[C@H](CCC(N)=O)NC(=O)[C@@H]1CCCN1C(=O)[C@@H](NC(=O)[C@H](Cc1ccccc1)NC(=O)[C@H](C)N)[C@@H](C)CC)[C@@H](C)CC)C(=O)N[C@@H](Cc1ccc(O)cc1)C(=O)N[C@@H](CCC(N)=O)C(=O)N[C@@H](CCCNC(=N)N)C(=O)N1CCC[C@H]1C(=O)N[C@H](C(=O)N[C@@H](CCC(=O)O)C(=O)N[C@@H](Cc1ccccc1)C(=O)N1CCC[C@H]1C(=O)N[C@@H](CC(N)=O)C(=O)N[C@@H](CC(C)C)C(=O)N1CCC[C@H]1C(=O)N[C@@H](CC(C)C)C(=O)N[C@@H](CCCCN)C(=O)N1CCC[C@H]1C(=O)N[C@@H](CCCNC(=N)N)C(=O)N[C@@H](CCC(=O)O)C(=O)O)C(C)C (H-AFIPQCRPRSELIKPMDDIYQRPVEFPNLPLKPRE-OH)	1700	inactive	inactive		
CC[C@H](C)[C@H](NC(=O)[C@H](CC(=O)O)NC(=O)[C@H](CC(=O)O)NC(=O)[C@H](CCSC)NC(=O)[C@@H]1CCCN1C(=O)[C@H](CCCCN)NC(=O)[C@@H](NC(=O)[C@H](CC(C)C)NC(=O)[C@H](CCC(=O)O)NC(=O)[C@H](CO)NC(=O)[C@H](CCCNC(=N)N)NC(=O)[C@@H]1CCCN1C(=O)[C@@H](N)CCCNC(=N)N)[C@@H](C)CC)C(=O)N[C@@H](Cc1ccc(O)cc1)C(=O)N[C@@H](CCC(N)=O)C(=O)N[C@@H](CCCNC(=N)N)C(=O)N1CCC[C@H]1C(=O)N[C@H](C(=O)N[C@@H](CCC(=O)O)C(=O)N[C@@H](Cc1ccccc1)C(=O)N1CCC[C@H]1C(=O)N[C@@H](CC(N)=O)C(=O)N[C@@H](CC(C)C)C(=O)N1CCC[C@H]1C(=O)N[C@@H](CC(C)C)C(=O)N[C@@H](CCCCN)C(=O)N1CCC[C@H]1C(=O)N[C@@H](CCCNC(=N)N)C(=O)N[C@@H](CCC(=O)O)C(=O)O)C(C)C (H-RPRSELIKPMDDIYQRPVEFPNLPLKPRE-OH)	2200	inactive	inactive	< 10	
CC[C@H](C)[C@H](NC(=O)CNC(=O)[C@H](CCC(N)=O)NC(=O)[C@H](Cc1cnc[nH]1)NC(=O)[C@H](Cc1c[nH]c2ccccc12)NC(=O)[C@H](CCC(=O)O)NC(=O)[C@H](CCCCN)NC(=O)[C@H](CS)NC(=O)[C@@H]1CCCN1C(=O)[C@H](CC(C)C)NC(=O)[C@H](CC(C)C)NC(=O)[C@H](CCCCN)NC(=O)c1ccccc1-c1c2ccc(=O)cc-2oc2cc(O)ccc12)C(=O)N1CCC[C@H]1C(=O)N[C@@H](CC(N)=O)C(=O)N1CCC[C@H]1C(=O)N[C@@H](CCCNC(=N)N)C(=O)N[C@@H](CS)C(=O)N[C@@H](Cc1c[nH]c2ccccc12)C(=O)N[C@@H](CS)C(=O)NCC(=O)N[C@@H](C)C(=O)N[C@@H](CC(=O)O)C(=O)N[C@@H](CC(C)C)C(=O)N[C@@H](CCC(=O)O)C(=O)N[C@@H](CS)C(=O)N[C@@H](C)C(=O)N[C@@H](CCC(N)=O)C(=O)N[C@@H](CC(=O)O)C(=O)N[C@@H](CCC(N)=O)C(=O)N[C@@H](Cc1ccc(O)cc1)C(=O)N[C@@H](CS)C(=O)N[C@@H](C)C(=O)N[C@@H](Cc1ccccc1)C(=O)N[C@H](C(=O)N1CCC[C@H]1C(=O)N[C@@H](CCC(N)=O)C(=O)N[C@@H](CS)C(=O)O)[C@@H](C)CC (X1-KLLPCKEWHQGIPNPRCWCGADLECAQDQYCAFIPQC-OH)		inactive	inactive		< 100
CC[C@H](C)[C@H](NC(=O)[C@H](CC(=O)O)NC(=O)[C@H](CC(=O)O)NC(=O)[C@H](CCSC)NC(=O)[C@@H]1CCCN1C(=O)[C@H](CCCCN)NC(=O)[C@@H](NC(=O)[C@H](CC(C)C)NC(=O)[C@H](CCC(=O)O)NC(=O)[C@H](CO)NC(=O)[C@H](CCCNC(=N)N)NC(=O)[C@@H]1CCCN1C(=O)[C@H](CCCNC(=N)N)NC(=O)c1ccccc1-c1c2ccc(=O)cc-2oc2cc(O)ccc12)[C@@H](C)CC)C(=O)N[C@@H](Cc1ccc(O)cc1)C(=O)N[C@@H](CCC(N)=O)C(=O)N[C@@H](CCCNC(=N)N)C(=O)N1CCC[C@H]1C(=O)N[C@H](C(=O)N[C@@H](CCC(=O)O)C(=O)N[C@@H](Cc1ccccc1)C(=O)N1CCC[C@H]1C(=O)N[C@@H](CC(N)=O)C(=O)N[C@@H](CC(C)C)C(=O)N1CCC[C@H]1C(=O)N[C@@H](CC(C)C)C(=O)N[C@@H](CCCCN)C(=O)N1CCC[C@H]1C(=O)N[C@@H](CCCNC(=N)N)C(=O)N[C@@H](CCC(=O)O)C(=O)O)C(C)C (X1-RPRSELIKPMDDIYQRPVEFPNLPLKPRE-OH)		inactive	inactive		800
